In ChEMBL document CHEMBL1135484, “Structural features of azidopyridinyl neonicotinoid probes conferring high affinity and selectivity for mammalian alpha4beta2 and Drosophila nicotinic receptors” (J Med Chem, 2002):

Experiments:
Drosophila melanogaster = assay: Selectivity ratio of Ki of Nicotinic acetylcholine receptor of Drosophila to Nicotinic acetylcholine receptor alpha4-beta2
[1] = target: Neuronal acetylcholine receptor; alpha4/beta2; assay: Potency to displace [3H]nicotine binding to Nicotinic acetylcholine receptor alpha4-beta2 immuno-isolated from M10 cells; format: cell-based, Gallus gallus
[2] = Potency to displace [3H]IMI binding to Nicotinic acetylcholine receptor from Drosophila head membranes; set-up: species or system Drosophila melanogaster
How it was run: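 Drosophila head membranes as receptor source, competition against [3H]IMI binding; IC50 (concentration giving 50% inhibition of specific binding) fitted by iterative nonlinear least-squares regression.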

`[N-]=[N+]=Nc1cc(CN2CCN=C2N)cnc1Cl` gave a Selectivity (Drosophila melanogaster) of 2190, a Ki [1] of 2.6 nM and a Ki [2] of 5700 nM.
`[N-]=[N+]=Nc1cc(Cn2ccs/c2=N\[N+](=O)[O-])cnc1Cl` gave a Selectivity (Drosophila melanogaster) of 44, a Ki [1] of 170 nM and a Ki [2] of 3.9 nM.
Work on `N#C/N=c1\sccn1Cc1ccc(Cl)nc1` [THIACLOPRID OLEFIN] yielded a Selectivity (Drosophila melanogaster) of 86, a Ki [1] of 120 nM and a Ki [2] of 1.4 nM.
Work on `[N-]=[N+]=Nc1cncc(Cn2ccnc2N[N+](=O)[O-])c1` yielded a Selectivity (Drosophila melanogaster) of 10, a Ki [1] of 5400 nM and a Ki [2] of 540 nM.
In the case of `O=[N+]([O-])NC1=NCCN1Cc1ccc(Cl)nc1` [IMIDACLOPRID], the Ki [1] is reported as 720 nM.
Work on `[N-]=[N+]=Nc1cc(Cl)ncc1Cn1ccnc1N[N+](=O)[O-]` yielded a Selectivity (Drosophila melanogaster) of 37, a Ki [1] of 16900 nM and a Ki [2] of 460 nM.
Work on `N=C1NCCN1Cc1ccc(Cl)nc1` [DESNITROIMIDACLOPRID] yielded a Selectivity (Drosophila melanogaster) of 364, a Ki [1] of 2.2 nM and a Ki [2] of 800 nM.
For `[N-]=[N+]=Nc1cncc(Cn2ccsc2=N)c1`, the Selectivity (Drosophila melanogaster) was 867, the Ki [1] was 8.3 nM and the Ki [2] was 7200 nM.
Work on `[N-]=[N+]=Nc1cc(CN2CCN/C2=N\[N+](=O)[O-])cnc1Cl` [5-AZIDOIMIDACLOPRID] yielded a Selectivity (Drosophila melanogaster) of 14 and a Ki [2] of 24 nM.
Compound `O=[N+]([O-])Nc1nccn1Cc1ccc(Cl)nc1` [DEHYDROIMIDACLOPRID] has a Selectivity (Drosophila melanogaster) of 553, a Ki [1] of 470 nM and a Ki [2] of 0.85 nM.
`N#C/N=c1\sccn1Cc1cnc(Cl)c(N=[N+]=[N-])c1` gave a Selectivity (Drosophila melanogaster) of 4.3, a Ki [1] of 120 nM and a Ki [2] of 28 nM.
In the case of `[N-]=[N+]=Nc1cc(Cl)ncc1Cn1ccsc1=N`, the Selectivity (Drosophila melanogaster) is reported as 29, the Ki [1] is reported as 110 nM and the Ki [2] is reported as 3200 nM.
Work on `[N-]=[N+]=Nc1ccncc1Cn1ccnc1N[N+](=O)[O-]` yielded a Selectivity (Drosophila melanogaster) of 27, a Ki [1] of 95800 nM and a Ki [2] of 3600 nM.
Compound `CN1CCC[C@H]1c1cccnc1` [NICOTINE] has a Ki [2] of 2000 nM.
`Clc1ccc(C2CC3CCC2N3)cn1` (stereo unspecified) [EPIBATIDINE] showed a Ki [2] of 220 nM.
`N=c1sccn1Cc1ccc(Cl)nc1` gave a Selectivity (Drosophila melanogaster) of 256, a Ki [1] of 0.39 nM and a Ki [2] of 100 nM.
`[N-]=[N+]=Nc1ccncc1Cn1ccsc1=N` showed a Selectivity (Drosophila melanogaster) of 36, a Ki [1] of 820 nM and a Ki [2] of 30000 nM.
With `O=[N+]([O-])/N=C1\NCCN1Cc1ccc(Cl)nc1` [IMIDACLOPRID] the Selectivity (Drosophila melanogaster) was 327 and the Ki [2] was 2.2 nM.
In the case of `O=[N+]([O-])/N=c1\sccn1Cc1ccc(Cl)nc1`, the Selectivity (Drosophila melanogaster) is reported as 486, the Ki [1] is reported as 170 nM and the Ki [2] is reported as 0.35 nM.
`[N-]=[N+]=Nc1cc(CN2CCNC2=N[N+](=O)[O-])cnc1Cl` [5-AZIDOIMIDACLOPRID] showed a Ki [1] of 340 nM.
Compound `[N-]=[N+]=Nc1cc(Cn2ccsc2=N)cnc1Cl` has a Selectivity (Drosophila melanogaster) of 1600, a Ki [1] of 0.47 nM and a Ki [2] of 750 nM.
Work on `[N-]=[N+]=Nc1cc(Cn2ccnc2N[N+](=O)[O-])cnc1Cl` yielded a Selectivity (Drosophila melanogaster) of 23, a Ki [1] of 300 nM and a Ki [2] of 13 nM.
